According to ChEMBL document CHEMBL1240321, “Cyclostreptin binds covalently to microtubule pores and lumenal taxoid binding sites” (Nat Chem Biol, 2007):
Activity calls are given as the source filed them. The calls are words filed in the database; no cut-off is given here.

What was measured:
[1] = Induction of micronucleation in potoroo PtK2 cells at 2 uM after 7 hrs by flow cytometry; format: functional, Potorous tridactylus
[2] = molecular target: Tubulin (Homo sapiens) (UniProt P68371+Q9H4B7+P0DPH7+P68366+Q13509+Q71U36+P04350+Q3ZCM7+P07437+P68363+Q9BQE3+Q6PEY2+Q13885+Q9BVA1+Q9BUF5); assay: Induction of covalent modification of tubulin at Thr220 and Asn228 in human A549 cells by HPLC analysis; format: cell-based
How it was run: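 A549 monolayers exposed 24 h to 1 µM ligand or 0.1% DMSO. Tubulin purified from homogenate supernatant by one-step DEAE ion exchange (0.4 M KCl load, 0.8 M KCl elution) to 90% purity. Tryptic or chymotryptic digests analysed by HPLC-MRM with Q3 at m/z 249.0. Adduct fraction estimated from the areas of modified and unmodified peptide peaks.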

[3] = Induction of mitotic cell cycle arrest in potoroo PtK2 cells assessed as accumulation of cells at SubG1 phase at 2 uM after 7 hrs by flow cytometry (Rvb= 2.4%); format: functional, Potorous tridactylus
[4] = Induction of mitotic cell cycle arrest in potoroo PtK2 cells assessed as accumulation of cells at SubG1 phase at 5 uM treated for 7 hrs, washed followed by 16 hrs incubation by flow cytometry (Rvb= 2%); format: functional, Potorous tridactylus
[5] = system: PtK2; assay: Induction of micronucleation in potoroo PtK2 cells at 5 uM treated for 7 hrs followed by compound washout measured after 16 hrs by flow cytometry; conditions: Potorous tridactylus
[6] = Induction of mitotic cell cycle arrest in human A2780AD cells assessed as accumulation of cells at G2+M phase at 100 nM after 24 hrs by flow cytometry (Rvb= 20.5%); format: functional, A2780 ADR
[7] = Induction of mitotic cell cycle arrest in potoroo PtK2 cells assessed as accumulation of cells at G1/G0 phase at 2 uM treated for 7 hrs, washed followed by 16 hrs incubation by flow cytometry (Rvb= 59%); format: functional, Potorous tridactylus
[8] = Induction of mitotic cell cycle arrest in potoroo PtK2 cells assessed as accumulation of cells at G1/G0 phase at 5 uM after 7 hrs by flow cytometry (Rvb= 60%); format: functional, Potorous tridactylus
[9] = Displacement of [3H]paclitaxel from microtubule assessed as bound radioligand level at 20 uM treated after radioligand addition by competitive binding assay
[10] = Induction of micronucleation in potoroo PtK2 cells at 5 uM after 7 hrs by flow cytometry; format: functional, Potorous tridactylus
[11] = Induction of mitotic cell cycle arrest in potoroo PtK2 cells assessed as accumulation of cells at G2+M phase at 5 uM treated for 7 hrs, washed followed by 16 hrs incubation by flow cytometry (Rvb= 23%); format: functional, Potorous tridactylus
[12] = system: PtK2; assay: Induction of micronucleation in potoroo PtK2 cells at 2 uM treated for 7 hrs followed by compound washout measured after 16 hrs by flow cytometry; conditions: Potorous tridactylus
[13] = system: A549; assay: Induction of mitotic cell cycle arrest in human A549 cells assessed as accumulation of cells at G1/G0 phase at 100 nM after 24 hrs by flow cytometry (Rvb= 39.2%); format: functional
[14] = Induction of mitotic cell cycle arrest in potoroo PtK2 cells assessed as accumulation of cells at G1/G0 phase at 2 uM treated for 7 hrs, washed followed by 48 hrs incubation by flow cytometry (Rvb= 65.8%); format: functional, Potorous tridactylus
[15] = Induction of micronucleation in potoroo PtK2 cells at 10 uM after 7 hrs by flow cytometry; format: functional, Potorous tridactylus
[16] = Binding affinity to microtubule at 30 uM after 30 mins by HPLC-MS analysis
[17] = Induction of micronucleation in potoroo PtK2 cells at 5 uM treated for 7 hrs followed by compound washout measured after 16 hrs by flow cytometry; format: functional, Potorous tridactylus
[18] = Induction of mitotic cell cycle arrest in potoroo PtK2 cells assessed as accumulation of cells at G1/G0 phase at 2 uM after 7 hrs by flow cytometry (Rvb= 15.5%); format: functional, Potorous tridactylus
[19] = Cytotoxicity against human A2780AD cells; format: functional, cell-based; conditions: A2780 ADR
[20] = system: A2780; assay: Induction of mitotic cell cycle arrest in human A2780 cells assessed as accumulation of cells at SubG1 phase at 100 nM after 24 hrs by flow cytometry (Rvb= 2.5%); format: functional
[21] = Induction of mitotic cell cycle arrest in potoroo PtK2 cells assessed as accumulation of cells at G1/G0 phase at 2 uM after 7 hrs by flow cytometry (Rvb= 60%); format: functional, Potorous tridactylus
[22] = system: A549; assay: Induction of mitotic cell cycle arrest in human A549 cells assessed as accumulation of cells at G2+M phase at 100 nM after 24 hrs by flow cytometry (Rvb= 19.6%); format: functional
[23] = Induction of mitotic cell cycle arrest in potoroo PtK2 cells assessed as accumulation of cells at G2+M phase at 5 uM after 7 hrs by flow cytometry (Rvb= 22.1%); format: functional, Potorous tridactylus
[24] = system: PtK2; assay: Displacement of Flutax-2 from microtubule in potoroo PtK2 cells at 100 uM; conditions: Potorous tridactylus
[25] = Induction of mitotic cell cycle arrest in potoroo PtK2 cells assessed as accumulation at S phase at 100 nM after 24 hrs by flow cytometry (Rvb= 12%); format: functional, Potorous tridactylus
[26] = Displacement of [3H]paclitaxel from microtubule assessed as bound radioligand level at 20 uM treated before radioligand addition by competitive binding assay
[27] = system: A2780; assay: Induction of mitotic cell cycle arrest in human A2780 cells assessed as accumulation of cells at S phase at 100 nM after 24 hrs by flow cytometry (Rvb= 17.5%); format: functional
[28] = system: A2780; assay: Induction of mitotic cell cycle arrest in human A2780 cells assessed as accumulation of cells at G1/G0 phase at 100 nM after 24 hrs by flow cytometry (Rvb= 60%); format: functional
[29] = Induction of mitotic cell cycle arrest in potoroo PtK2 cells assessed as accumulation of cells at G1/G0 phase at 5 uM treated for 7 hrs, washed followed by 16 hrs incubation by flow cytometry (Rvb= 59%); format: functional, Potorous tridactylus
[30] = system: PtK2; assay: Induction of microtubule bundle formation in potoroo PtK2 cells at 2 uM treated for 7 hrs followed by compound washout measured after 48 hrs by flow cytometry; format: cell-based; conditions: Potorous tridactylus
[31] = Induction of mitotic cell cycle arrest in potoroo PtK2 cells assessed as accumulation of cells at SubG1 phase at 5 uM after 7 hrs by flow cytometry (Rvb= 2.4%); format: functional, Potorous tridactylus
[32] = Displacement of [3H]discodermolide from microtubule assessed as bound radioligand level at 20 uM treated before radioligand addition by competitive binding assay
[33] = Binding affinity to microtubule
[34] = system: PtK2; assay: Induction of microtubule bundle formation in potoroo PtK2 cells at 2 uM after 7 hrs by flow cytometry; format: cell-based; conditions: Potorous tridactylus
[35] = system: A549; assay: Cytotoxicity against human A549 cells; format: functional, cell-based
[36] = Induction of mitotic cell cycle arrest in human A2780AD cells assessed as accumulation of cells at G1/G0 phase at 100 nM after 24 hrs by flow cytometry (Rvb= 59.2%); format: functional, A2780 ADR

Activity [2]: Active | Activity [9]: 60% | Activity [16]: Active | Activity [26]: 25% | Activity [32]: 19% | Kd [33]: 49 nM
SMILES: CC1=C[C@H]2[C@@H](O)[C@H](C)[C@@H](O)[C@@H]2[C@H]2[C@@H]3C4=C5O[C@](C)(CC[C@@H](OC4=O)[C@H]5C)[C@@H]3C[C@@H]12 [CYCLOSTREPTIN]
Activity [1]: 4% | Activity [3]: 2.6% | Activity [4]: 3.4% | Activity [5]: 70% | Activity [6]: 71% | Activity [7]: 20.5% | Activity [8]: 45.2% | Activity [10]: 4% | Activity [11]: 65.5% | Activity [12]: 70% | Activity [13]: 4% | Activity [14]: 8.7% | Activity [15]: 4% | Activity [17]: 70% | Activity [18]: 18% | IC50 [19]: 51 nM | Activity [20]: 16.3% | Activity [21]: 48% | Activity [22]: 72% | Activity [23]: 35% | Activity [24]: Active | Activity [25]: 14.8% | Activity [27]: 10.6% | Activity [28]: 12.1% | Activity [29]: 18.5% | Activity [30]: Active | Activity [31]: 2.3% | Activity [34]: 4% | IC50 [35]: 45.5 nM | Activity [36]: 6.6%
